Screening data deposited in PubChem BioAssay by several laboratories.
Sampled rows, rich in hits. Any-hit rate of the full collection: about 1%.
Hsp70 activator = Hsp70 transcriptional activators, primary screen, cell-based, HeLa, Hsp70 promoter luciferase, luminescence, 10 µM; HeLa Hsp70 promoter luciferase reporter; scaled: vehicle 0, proteasome-inhibitor control 100%; activation, % at 10 µM; actives 0.04% (n = 200,000); AID 1203, 2008;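 active means activation above the mean across all tested compounds plus 3 SD, cutoff set per campaign, cut at about 5.5% in these data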;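 further: 100% = MG132 at 30 µM as the positive control and 0% = DMSO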
TLR9-MyD88 block = inhibitors of TLR9-MyD88 association in cells, primary screen, cell-based, CHO, BLA complementation, fluorescence; Toll-like receptor 9 (Homo sapiens) + Myeloid differentiation primary response protein …; CCF4 FRET ratio; inhibition, % at 4.98 µM; actives 0.21% (n = 340,000);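 active means inhibition above the mean over all tested compounds plus 3 SD, cut at about 21% in these data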;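 further: 0% = DMSO only wells and 100% = clavulanate BLA inhibitor control wells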
TLR4 MyD88 comp = inhibitors of TLR4-MyD88 association in cells, primary screen, cell-based, HeLa CL3-4, BLA complementation, FRET ratio | Toll-like receptor 4 (Homo sapiens) + Myeloid differentiation primary response protein … | HeLa CL3-4 TLR4/MyD88 BLA complementation | inhibition, % at 8.4 µM | actives 0.18% (n = 200,000); in the data active means inhibition above about 25%;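 further: 0% = vehicle and 100% = reference inhibitor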
MT stabilizer = microtubule stabilizers in HeLa cells, primary screen, imaging, high-content imaging; % tubulin-high responders, % at 10 µM; HeLa tubulin immunostaining HCS, 24 h; share of cells brighter than vehicle mean+2SD; AID 2205, 2009; actives 0.83% (n = 200,000);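 active means plate Z-score above 3 for both tubulin-high and condensed-nucleus cell shares, with cell loss under 80%, at 10 µM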;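 further: anti alpha tubulin signal scored within the nucleus-defined area of each cell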
bCat nuc transl = modulators of beta-catenin nuclear translocation, primary screen, imaging, HeLa cells, immunofluorescence, high-content; actives 0.3% (n = 190,000); nuclear translocation activity, % at 5 µM; AID 1665, 2009;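 active means nuclear translocation activity above 50% at 5 µM, with a well cell count of 50 or more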;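 further: per-cell ratio of nuclear to cytoplasmic median beta-catenin stain intensity; plate controls were DMSO negative control for no effect and GSK-3 inhibitor IX positive control for full effect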
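Technique: fluorescence imaging of beta-catenin antibody stain plus DAPI / Material: human HeLa cell line / Incubation: compound treatment 24 h, 37°C, 5% CO2 / Read-out basis: % activation of per-cell nuclear versus cytoplasmic median beta-catenin signal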
NOD2 RIPK2 PPI = NOD2-RIPK2 binding disruptors in cells, primary screen, fluorescence, CHO cells, BLA complementation; AID 624267, 2012; Receptor-interacting serine/threonine-protein kinase 2 (Homo sapiens), O43353; inhibition, % at 4.98 µM; CCF4 ratio; actives 0.38% (n = 360,000); in the data active means inhibition above about 21%;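 further: 0% = vehicle only and 100% = reference blocker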
NOD2-RIPK2 conf = NOD2-RIPK2 binding disruptors, retest, confirmation, fluorescence, CHO cells, BLA complementation, triplicate | AID 624370, 2012 | actives 70% (n = 1,200) | inhibition, % at 4.98 µM | shares compounds with NOD2 RIPK2 PPI | CCF4 FRET;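 active means mean inhibition across replicates above a set limit taken from the earlier primary screen, cut at about 21% in these data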;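 further: 0% = DMSO-only wells and the high end = clavulanate BLA-blocked wells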
NOD2 BLA counter = hits BLA reporter in NOD2-RIPK2 inhibitor counterscreen; inhibition, % at 4.98 µM; actives 57% (n = 1,200); shares compounds with NOD2 RIPK2 PPI; CHO BLA reporter, CCF4 FRET ratio;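 active means mean inhibition above the low-control mean inhibition plus three low-control SD, cut at about 11% in these data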;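 further: 0% = DMSO only wells and 100% = clavulanate high control wells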
The depositor's hits bear a star; · = no result given.

SMILES	Hsp70 activator	TLR9-MyD88 block	TLR4 MyD88 comp	MT stabilizer	bCat nuc transl	NOD2 RIPK2 PPI	NOD2-RIPK2 conf	NOD2 BLA counter
Cc1ccc(NC(=O)C2=C(c3ccccc3)S(=O)(=O)CCS2(=O)=O)cc1	0	9	14	1	-1	56*	78*	10
CCCCCNC(=O)C(c1ccncc1)n1c(=O)c(-c2cc3ccccc3[nH]2)nc2ccccc21 (stereo unspecified)	·	·	·	·	·	50*	51*	69*
CN(CCc1ccccc1)C(=O)c1ccc(NC(=O)Cc2ccc(NC(=O)C3CCN(C(=O)c4ccccc4)CC3)cc2)cc1	·	-4	·	·	·	5	·	·
COc1cc2c(c3ccccc13)CCCC2=O	·	-1	·	·	·	0	·	·
O=[N+]([O-])c1nccn1CC(O)CO (stereo unspecified)	·	·	·	·	·	-8	·	·
CCCCn1c(=O)[nH]c(=O)c2c1nc(Cn1ncc(Cl)c(Cl)c1=O)n2CCC	·	16	·	·	·	40*	55*	13*
CCCS(=O)(=O)NC(=O)C1(C)CCCN(C(=O)c2cccc(Cl)c2)C1 (stereo unspecified)	·	·	·	·	·	1	·	·
CC(=O)Nc1ccc(-c2ccnc3c2CC(C)(C(=O)Nc2ccc(Cl)cc2)O3)cc1 (stereo unspecified)	·	·	·	·	·	21*	10	0
COc1ccc(NC(=O)CC2C(=O)N(c3ccc(OC)cc3)C(=S)N2NC(=O)c2cccc(F)c2)cc1 (stereo unspecified)	0	7	-18	3	-2	22*	5	-3
COc1cc2c(cc1OC)C(=Cc1ccc(N(C)C)cc1)C=C2	·	-4	·	·	·	-7	·	·
CCO[C@H]1OC(C(=O)N2CCN(Cc3ccc4c(c3)OCO4)CC2)=C[C@@H](c2csc3ccccc23)[C@@H]1CCCO	0	-13	-6	7	0	23*	12	-1
CCOC(=O)C1CCN(C(=O)Nc2cc(Cl)cc(Cl)c2)CC1	·	0	·	·	-1	7	·	·
CCCC(=O)Nc1sc(-c2ccccc2)c(-c2ccccc2)c1C(=O)O	·	2	·	·	·	-16	·	·
CC[n+]1c(/C=C(\C)OC)sc2ccccc21	0	-3	1	3	0	2	·	·
Cc1ccc(S(=O)(=O)N2CCCCC2)cc1NC(=O)Cn1ncc(Cl)c(Cl)c1=O	·	20	·	·	·	44*	45*	12*
COCC(=O)O[C@]1(CCN(C)CCCc2nc3ccccc3[nH]2)CCc2cc(F)ccc2[C@@H]1C(C)C	·	-10	·	·	2	25*	20	-3
Cc1cc2[nH]c3c4ccccc4nc(C)c3c2cc1C	·	-1	·	·	·	21*	26*	-7
CCOC(=O)C(C)N1C(=O)S/C(=C\c2ccc(-c3ccccc3C(=O)O)o2)C1=O (stereo unspecified)	·	-1	·	·	·	23*	12	21*
CN(C)CCC(=O)N1C/C(=C/c2ccccc2)C(=O)/C(=C\c2ccccc2)C1	·	3	·	·	·	61*	55*	-1
CCc1ccc(Nc2n[n+](-c3ccccc3)c(-c3ccc(N(CC)CC)cc3)s2)cc1	·	11	·	·	·	29*	69*	76*
Cc1cc(C)n(Cc2cccc(C(=O)N/N=C/c3cccnc3)c2)n1	·	-14	·	·	·	-1	·	·
O=C(OCC(=O)N(CCc1ccccc1)Cc1ccccc1)c1cccc(S(=O)(=O)N2CCOCC2)c1	·	-1	·	·	·	3	·	·
O=C1C=C(c2ccccc2)C(=O)N1Nc1ccccc1	0	20	2	1	·	49*	78*	3
CC(=O)c1ccc(OCCCC(=O)Nc2ccc(C)c(S(=O)(=O)N3CCCCC3)c2)cc1	·	-8	·	·	·	36*	-7	-7
CC(=O)Oc1ccc2cc(-c3cccnc3)c(=O)oc2c1	·	9	·	·	·	31*	30*	45*
SMILES	Hsp70 activator	TLR9-MyD88 block	TLR4 MyD88 comp	MT stabilizer	bCat nuc transl	NOD2 RIPK2 PPI	NOD2-RIPK2 conf	NOD2 BLA counter
C#CCOCCOCCOCCNc1nc(N2CCN(C(=O)CCCCCCCCCCNC(=O)[C@H](CCCCN)n3cc(CCCC(=O)O)nn3)CC2)nc(N2CCN(C(=O)CCCCCCCCCCNC(=O)[C@H](CCCN=C(N)N)n3cc(C[C@@H](C)CC)nn3)CC2)n1	·	-2	·	·	·	10	·	·
CCN(CC)c1ccc(/C=N/N2C(=O)c3ccccc3C2=O)c(O)c1	0	17	-8	4	-4	-2	·	·
CCOC(=O)C(C)Oc1cccc2c(=O)n(CC(=O)NCCc3ccccc3)ccc12 (stereo unspecified)	·	0	·	·	1	-7	·	·
C=C1C(=O)[C@]23C[C@H]1CCC2[C@@]1(C)C(C[C@@H]3O)[C@](C)(C(=O)OC)CC[C@@H]1OC(C)=O (stereo partly specified)	·	·	·	·	·	93*	93*	22*
CN(C)Cc1c(O)ccc2cc(-c3nc4ccccc4n3C)c(=O)oc12	·	21	·	·	·	31*	33*	58*
Cc1ccc(CC(NC(=O)c2ccccc2)C(=O)NC(CC(C)C)C(=O)O)cc1 (stereo unspecified)	1	11	11	2	-1	59*	-2	1
O=c1nc2n(c3ccc([N+](=O)[O-])cc13)CCCCC2	0	-10	-11	4	1	4	·	·
O=C1C(F)=CC(COC(c2ccccc2)(c2ccccc2)c2ccccc2)OC1n1cc(F)c(=O)[nH]c1=O (stereo unspecified)	·	-3	·	·	·	30*	58*	24*
CNc1cncc(-c2cnn(CC(C)C)c2)n1	·	·	·	·	·	-7	·	·
F[B-](F)(F)COc1ccccc1	·	-2	·	·	·	-20	·	·
O=C(CC(C(=O)O)c1cccc(Br)c1)c1ccc(Cl)cc1 (stereo unspecified)	·	-2	·	·	·	0	·	·
O=C(Cc1ccc(O)cc1)N/N=C/c1cccnc1	·	-3	·	·	·	2	·	·
